Calls of active or inactive are those of the source. The rule behind the calls is not given here. *1 amine or outer side, *2 acyl side, *3 side chain or, on linkers, in order; H or OH if unused. Where a SMILES comes first, the peptide text is derived from it. Bridges are numbered along the chain shown (N, C = ends). [ ]: non-standard residue; d: D form. The star is where a group is joined. hTyr(3S-OH,4S-OH,3'-OSO3H) = N[C@H](C(=O)O)[C@H](O)[C@@H](O)c1ccc(O)c(OS(=O)(=O)O)c1; Orn(4R-OH,5R-OH) = O=C([C@H](C[C@@H](O)[C@@H](O)N[*:3])N[*:1])[*:2]; Pro(3S-OH,4S-Me) = C[C@H]1CN[C@H](C(=O)O)[C@H]1O; X1 = CCCCCOc1ccc(-c2cc(-c3ccc(C(=O)*)cc3)no2)cc1; Gln(3R-OH) = NC(=O)C[C@@H](O)[C@H](N)C(=O)O; Hyp = O=C(O)[C@@H]1C[C@@H](O)CN1
Key:
Nakaseomyces glabratus [1] = assay: Antifungal activity against Candida glabrata ATCC 90030 assessed as growth inhibition at 0.0039 to 0.125 ug/ml after 48 hrs; assay type: functional, organism-based
Summary of the method: (§1)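 Inhibition curve in CLSI M27-A3 microdilution: RPMI 1640 with 0.2% glucose, MOPS-buffered to pH 7.0, final inoculum 1 × 10^3 cells/ml. OD600 was read on a microplate spectrophotometer at 24 h and 48 h. Percent inhibition was calculated relative to the growth-control well.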

Nakaseomyces glabratus [2] = assay: Antifungal activity against Candida glabrata ATCC 90030 assessed as growth inhibition at 0.0039 to 0.125 ug/ml after 24 hrs; assay type: functional, organism-based; summary of the method: as §1
Nakaseomyces glabratus [3] = assay: Antifungal activity against Candida glabrata ATCC 90030 after 48 hrs by broth microdilution method in presence of 2% glucose; assay type: functional; details: ATCC 90030, 48 h
Summary of the method: (§2)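 CLSI M27-A3 broth microdilution in RPMI 1640 (pH 7.0, 0.165 M MOPS) with glucose at 2%, 0.2%, 0.1%, 0.05% or 0.02%, or with 0.2% glycerol in place of glucose. Inoculum from 24-h SDA culture at 35°C, final 1 × 10^3 cells/ml. Incubated 48 h. MIC is the lowest concentration giving a prominent turbidity drop; OD600 also read against the growth control.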

Nakaseomyces glabratus [4] = assay: Antifungal activity against Candida glabrata ATCC 90030 after 48 hrs by broth microdilution method in presence of 0.2% glucose; assay type: functional; details: ATCC 90030, 48 h; summary of the method: as §2
Nakaseomyces glabratus [5] = assay: Antifungal activity against Candida glabrata ATCC 90030 after 48 hrs by broth microdilution method in presence of 0.1% glucose; assay type: functional; details: ATCC 90030, 48 h; summary of the method: as §2
Nakaseomyces glabratus [6] = assay: Antifungal activity against Candida glabrata ATCC 90030 after 48 hrs by broth microdilution method in presence of 0.05% glucose; assay type: functional; details: ATCC 90030, 48 h; summary of the method: as §2
Nakaseomyces glabratus [7] = assay: Antifungal activity against Candida glabrata ATCC 90030 after 48 hrs by broth microdilution method in presence of 0.02% glucose; assay type: functional; details: ATCC 90030, 48 h; summary of the method: as §2
Nakaseomyces glabratus [8] = assay: Antifungal activity against Candida glabrata ATCC 90030 after 48 hrs by broth microdilution method in presence of 0.2% glycerol; assay type: functional; details: ATCC 90030, 48 h; summary of the method: as §2
Nakaseomyces glabratus [9] = assay: Antifungal activity against Candida glabrata ATCC 90030 infected in ICR mouse assessed as fungal load in kidney at 0.025 mg/kg/day, sc for 8 days measured on day 8; assay type: functional; details: route subcutaneous
Summary of the method: (§3)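 Four-week-old male SPF ICR mice (n=5/group) were made neutropenic with cyclophosphamide 200 mg/kg ip on day −3 and 100 mg/kg on day +1. They were infected iv (tail vein) with 7.68 × 10^6 CFU/mouse in saline. Dosing was sc once daily for 8 days from 2 h post-infection; controls got saline. Day-8 kidney homogenates were plated on SDA with 0.1 mg/ml imipenem, 35°C, 5 days. Result is log CFU/kidneys, Dunnett test versus control.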

Nakaseomyces glabratus [10] = assay: Antifungal activity against Candida glabrata ATCC 90030 infected in ICR mouse assessed as fungal load in kidney at 0.05 mg/kg/day, sc for 8 days measured on day 8; assay type: functional; details: route subcutaneous; summary of the method: as §3
Nakaseomyces glabratus [11] = assay: Antifungal activity against Candida glabrata ATCC 90030 infected in ICR mouse assessed as fungal load in kidney at 0.1 mg/kg/day, sc for 8 days measured on day 8; assay type: functional; details: route subcutaneous; summary of the method: as §3
Nakaseomyces glabratus [12] = assay: Antifungal activity against Candida glabrata ATCC 90030 infected in ICR mouse assessed as fungal load in kidney at 0.5 mg/kg/day, sc for 8 days measured on day 8; details: route subcutaneous
Nakaseomyces glabratus [13] = assay: Antifungal activity against Candida glabrata ATCC 90030 infected in ICR mouse assessed as fungal load in kidney at 0.25 mg/kg/day, sc for 8 days measured on day 8; details: route subcutaneous
Nakaseomyces glabratus [14] = assay: Antifungal activity against Candida glabrata ATCC 90030 infected in ICR mouse assessed as fungal load in kidney at 0.125 mg/kg/day, sc for 8 days measured on day 8; details: route subcutaneous
Nakaseomyces glabratus [15] = assay: Antifungal activity against Candida glabrata ATCC 90030 infected in ICR mouse assessed as fungal load in kidney at 2.5 mg/kg/day, sc for 8 days measured on day 8; assay type: functional; details: route subcutaneous
Summary of the method: (§4)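 Four-week-old male SPF ICR mice made neutropenic with cyclophosphamide ip, 200 mg/kg on day −3 and 100 mg/kg on day +1. Infected iv by tail vein with 7.68 × 10^6 CFU from an overnight SDA culture in saline. Dosed sc once daily for 8 days starting 2 h post-infection, 5 mice per group, saline controls. Kidneys harvested on day 8, homogenates plated on SDA with imipenem, 5 days at 35°C, log CFU counted, Dunnett test.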

Nakaseomyces glabratus [16] = assay: Antifungal activity against Candida glabrata ATCC 90030 infected in ICR mouse assessed as fungal load in kidney at 5 mg/kg/day, sc for 8 days measured on day 8; assay type: functional; details: route subcutaneous; summary of the method: as §4
Nakaseomyces glabratus [17] = assay: Antifungal activity against Candida glabrata ATCC 90030 infected in ICR mouse assessed as fungal load in kidney at 10 mg/kg/day, sc for 8 days measured on […]; assay type: functional; details: route subcutaneous
Nakaseomyces glabratus [18] = assay: Antifungal activity against Candida glabrata ATCC 90030 after 48 hrs by Almar blue assay in presence of 0.2% glucosel; details: ATCC 90030, 48 h
Nakaseomyces glabratus [19] = assay: Antifungal activity against Candida glabrata ATCC 90030 after 24 hrs by broth microdilution method in presence of 2% glucose; assay type: functional; details: ATCC 90030, 24 h
Nakaseomyces glabratus [20] = assay: Antifungal activity against Candida glabrata ATCC 90030 after 24 hrs by broth microdilution method in presence of 0.2% glucose; assay type: functional; details: ATCC 90030, 24 h
Nakaseomyces glabratus [21] = assay: Antifungal activity against Candida glabrata ATCC 90030 after 24 hrs by broth microdilution method in presence of 0.1% glucose; assay type: functional; details: ATCC 90030, 24 h
Nakaseomyces glabratus [22] = assay: Antifungal activity against Candida glabrata ATCC 90030 after 24 hrs by broth microdilution method in presence of 0.05% glucose; assay type: functional; details: ATCC 90030, 24 h
Nakaseomyces glabratus [23] = assay: Antifungal activity against Candida glabrata ATCC 90030 after 24 hrs by broth microdilution method in presence of 0.02% glucose; assay type: functional; details: ATCC 90030, 24 h
Nakaseomyces glabratus [24] = assay: Antifungal activity against Candida glabrata ATCC 90030 after 24 hrs by Almar blue assay in presence of 0.2% glucose; details: ATCC 90030, 24 h

N=C(N)c1ccc(OCCCC2CCN(CCCOc3ccc(C(=N)N)cc3)CC2)cc1
Activity (Nakaseomyces glabratus [1]): Active | Activity (Nakaseomyces glabratus [2]): Active | MIC (Nakaseomyces glabratus [3]): > 0.125 µg/mL | MIC (Nakaseomyces glabratus [4]): 0.0039 µg/mL | MIC (Nakaseomyces glabratus [5]): 0.0039 µg/mL | MIC (Nakaseomyces glabratus [6]): 0.001 µg/mL | MIC (Nakaseomyces glabratus [7]): 0.001 µg/mL | MIC (Nakaseomyces glabratus [8]): 0.0005 µg/mL | log10cfu (Nakaseomyces glabratus [9]): 4.3 | log10cfu (Nakaseomyces glabratus [10]): 4 | log10cfu (Nakaseomyces glabratus [11]): 3.86

C[C@@H]1[C@H](O)[C@@H](C)/C=C/C=C/C=C/C=C/C=C/C=C/C=C/[C@H](O[C@@H]2O[C@H](C)[C@@H](O)[C@H](N)[C@@H]2O)C[C@@H]2O[C@](O)(C[C@@H](O)C[C@@H](O)[C@H](O)CC[C@@H](O)C[C@@H](O)CC(=O)O[C@H]1C)C[C@H](O)[C@H]2C(=O)O [AMPHOTERICIN B]
MIC (Nakaseomyces glabratus [3]): 2 µg/mL | MIC (Nakaseomyces glabratus [4]): 2 µg/mL | MIC (Nakaseomyces glabratus [5]): 2 µg/mL | MIC (Nakaseomyces glabratus [6]): 2 µg/mL | MIC (Nakaseomyces glabratus [7]): 2 µg/mL | MIC (Nakaseomyces glabratus [8]): 1 µg/mL | log10cfu (Nakaseomyces glabratus [12]): 2.93 | log10cfu (Nakaseomyces glabratus [13]): 4.53 | log10cfu (Nakaseomyces glabratus [14]): 4.61

OC(Cn1cncn1)(Cn1cncn1)c1ccc(F)cc1F [FLUCONAZOLE]
MIC (Nakaseomyces glabratus [3]): 16 µg/mL | MIC (Nakaseomyces glabratus [4]): 8 µg/mL | MIC (Nakaseomyces glabratus [5]): 8 µg/mL | MIC (Nakaseomyces glabratus [6]): 8 µg/mL | MIC (Nakaseomyces glabratus [7]): 4 µg/mL | MIC (Nakaseomyces glabratus [8]): 4 µg/mL | log10cfu (Nakaseomyces glabratus [15]): 4.96 | log10cfu (Nakaseomyces glabratus [16]): 5.33 | log10cfu (Nakaseomyces glabratus [17]): 4.62 | MIC (Nakaseomyces glabratus [18]): 16 µg/mL

CCCCCOc1ccc(-c2cc(-c3ccc(C(=O)N[C@H]4C[C@@H](O)[C@@H](O)NC(=O)[C@@H]5[C@@H](O)[C@@H](C)CN5C(=O)[C@H]([C@H](O)CC(N)=O)NC(=O)[C@H]([C@H](O)[C@@H](O)c5ccc(O)c(OS(=O)(=O)O)c5)NC(=O)[C@@H]5C[C@@H](O)CN5C(=O)[C@H]([C@@H](C)O)NC4=O)cc3)no2)cc1 [MICAFUNGIN] (X1-[Orn(4R-OH,5R-OH)]T[Hyp][hTyr(3S-OH,4S-OH,3'-OSO3H)][Gln(3R-OH)][Pro(3S-OH,4S-Me)]; lactam 1-C)
MIC (Nakaseomyces glabratus [8]): 0.125 µg/mL | MIC (Nakaseomyces glabratus [19]): 0.0625 µg/mL | MIC (Nakaseomyces glabratus [20]): 0.0625 µg/mL | MIC (Nakaseomyces glabratus [21]): 0.0625 µg/mL | MIC (Nakaseomyces glabratus [22]): 0.0625 µg/mL | MIC (Nakaseomyces glabratus [23]): 0.125 µg/mL | MIC (Nakaseomyces glabratus [24]): 0.0625 µg/mL | MIC (Nakaseomyces glabratus [18]): 0.0625 µg/mL | log10cfu (Nakaseomyces glabratus [12]): 3.59 | log10cfu (Nakaseomyces glabratus [13]): 5.21 | log10cfu (Nakaseomyces glabratus [14]): 5.13

From ChEMBL document CHEMBL1649313, “T-2307 shows efficacy in a murine model of Candida glabrata infection despite in vitro trailing growth phenomena” (2010)
